Results: ChEMBL document CHEMBL1144062, “A new tyrosine kinase inhibitor from the marine brown alga Stypopodium zonale” (J Nat Prod, 1999)
The source made the active and inactive calls. The calls are words filed in the database; no cut-off is given here.

Key:
[1] = molecular target: Tyrosine-protein kinase Lck (Homo sapiens, UniProt P06239); assay: Inhibition of tyrosine kinase p56-lck
[2] = test system: Priestia megaterium; assay: Antibacterial activity against Bacillus megaterium at 50 ug/disk; format: functional; conditions: for zone of inhibition at 50 µg/disc: read-out: IZ
In short: (§1)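 Agar diffusion assay: 50 µg of compound applied per filter disk on seeded agar. The read-out is the inhibition zone, measured in mm from the edge of the filter disk.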

[3] = test system: Escherichia coli; assay: Antibacterial activity against Escherichia coli at 50 ug/disk; format: functional; conditions: for zone of inhibition at 50 µg/disc: read-out: IZ; in short: as §1
[4] = test system: Aspergillus pseudoglaucus; assay: Antifungal activity against Eurotium repens at 50 ug/disk; format: functional; conditions: for zone of inhibition at 50 µg/disc: read-out: IZ; in short: as §1
[5] = test system: Fusarium oxysporum; assay: Antifungal activity against Fusarium oxysporum at 50 ug/disk; format: functional; in short: as §1
[6] = test system: Microbotryum violaceum; assay: Antifungal activity against Ustilago violacea at 50 ug/disk; format: functional; in short: as §1
[7] = test system: Mycotypha microspora; assay: Antifungal activity against Mycotypha microspora at 50 ug/disk; format: functional; in short: as §1
[8] = test system: [Chlorella] fusca; assay: Antialgal activity against Chlorella fusca at 50 ug/disk; format: functional; conditions: Scenedesmus fuscus; for zone of inhibition at 50 µg/disc: read-out: IZ; in short: as §1
[9] = molecular target: Human immunodeficiency virus type 1 reverse transcriptase (Human immunodeficiency virus 1) (UniProt Q72547); assay: Inhibition of HIV1 RT

| IC50 [1] [µM] | Activity [9] | Activity [1] | Compound | zone of inhibition at 50 µg/disc [2] [mm] | zone of inhibition at 50 µg/disc [3] [mm] | Activity [4] | Activity [5] | Activity [6] | Activity [7] | zone of inhibition at 50 µg/disc [8] [mm] | zone of inhibition at 50 µg/disc [4] [mm] | zone of inhibition at 50 µg/disc ([5]; read-out: IZ) [mm] | zone of inhibition at 50 µg/disc ([6]; read-out: IZ) [mm] | zone of inhibition at 50 µg/disc ([7]; read-out: IZ) [mm] | Activity [8] | Activity [2] | Activity [3] |
| --- | --- | --- | --- | --- | --- | --- | --- | --- | --- | --- | --- | --- | --- | --- | --- | --- | --- |
| 208 | inactive | – | COc1cc(C)c(O)c(C[C@]2(C)[C@H]3CCC(=C(C)C)[C@@H](CCC(=O)O)[C@]3(C)CC[C@H]2C)c1 [ATOMARIC ACID] | 1 | 1 | inactive | inactive | inactive | inactive | 5 | – | – | – | – | – | – | – |
| 187 | inactive | – | CC1=CC(=O)C=C(C[C@]2(C)[C@H]3CCC(=C(C)C)[C@@H](CCC(=O)O)[C@]3(C)CC[C@H]2C)C1=O [STYPOQUINONIC ACID] | 1 | 1 | inactive | inactive | inactive | inactive | – | – | – | – | – | inactive | – | – |

The remaining lines, values behind:

| Compound | IC50 [1] [µM] | Activity [9] | Activity [1] | zone of inhibition at 50 µg/disc [2] [mm] | zone of inhibition at 50 µg/disc [3] [mm] | Activity [4] | Activity [5] | Activity [6] | Activity [7] | zone of inhibition at 50 µg/disc [8] [mm] | zone of inhibition at 50 µg/disc [4] [mm] | zone of inhibition at 50 µg/disc ([5]; read-out: IZ) [mm] | zone of inhibition at 50 µg/disc ([6]; read-out: IZ) [mm] | zone of inhibition at 50 µg/disc ([7]; read-out: IZ) [mm] | Activity [8] | Activity [2] | Activity [3] |
| --- | --- | --- | --- | --- | --- | --- | --- | --- | --- | --- | --- | --- | --- | --- | --- | --- | --- |
| CCOC(=O)c1ccccc1C(=O)OCC [DIETHYL PHTHALATE] | – | – | – | 10 | – | – | – | – | – | 13 | – | – | – | – | – | – | – |
| Clc1ccc(COC(Cn2ccnc2)c2ccc(Cl)cc2Cl)c(Cl)c1 (stereo unspecified) [MICONAZOLE] | – | – | – | – | – | – | – | – | – | 4 | 20 | 3 | 32 | 5 | – | – | – |
| Cc1cc(O)cc2c1O[C@@]1(C)CC[C@@H]3[C@@]4(C)CC[C@H](O)C(C)(C)[C@@H]4CC[C@@]3(C)[C@@H]1C2 [TAONDIOL] | – | inactive | inactive | – | – | – | – | – | – | – | 2 | – | – | – | inactive | inactive | inactive |
